Assay results published in ChEMBL document CHEMBL1133404, “Synthesis and biological activities of NB-506 analogues modified at the glucose group” (Bioorg Med Chem Lett, 2000).
pEC50, pIC50: −log10 of the molar value.

Columns and labels:
P388 [1] = test: Compound was tested for the effect on the formation of protein-DNA complex in P388 cells investigated by the K+/SDS method; format: functional, Mus musculus
Method in brief: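 Formation of topoisomerase–DNA (protein–DNA) complexes was measured in murine leukemia P388 cells by K+/SDS precipitation. Activity was reported as EC200.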

DNA topoisomerase 1 = molecular target: T1, DNA topoisomerase 1 (Homo sapiens, UniProt P11387); test: Inhibitory effect on topoisomerase-1 mediated DNA cleavage using supercoiled pBR322 plasmid DNA; format: functional
T1 sequence (P11387 whole entry): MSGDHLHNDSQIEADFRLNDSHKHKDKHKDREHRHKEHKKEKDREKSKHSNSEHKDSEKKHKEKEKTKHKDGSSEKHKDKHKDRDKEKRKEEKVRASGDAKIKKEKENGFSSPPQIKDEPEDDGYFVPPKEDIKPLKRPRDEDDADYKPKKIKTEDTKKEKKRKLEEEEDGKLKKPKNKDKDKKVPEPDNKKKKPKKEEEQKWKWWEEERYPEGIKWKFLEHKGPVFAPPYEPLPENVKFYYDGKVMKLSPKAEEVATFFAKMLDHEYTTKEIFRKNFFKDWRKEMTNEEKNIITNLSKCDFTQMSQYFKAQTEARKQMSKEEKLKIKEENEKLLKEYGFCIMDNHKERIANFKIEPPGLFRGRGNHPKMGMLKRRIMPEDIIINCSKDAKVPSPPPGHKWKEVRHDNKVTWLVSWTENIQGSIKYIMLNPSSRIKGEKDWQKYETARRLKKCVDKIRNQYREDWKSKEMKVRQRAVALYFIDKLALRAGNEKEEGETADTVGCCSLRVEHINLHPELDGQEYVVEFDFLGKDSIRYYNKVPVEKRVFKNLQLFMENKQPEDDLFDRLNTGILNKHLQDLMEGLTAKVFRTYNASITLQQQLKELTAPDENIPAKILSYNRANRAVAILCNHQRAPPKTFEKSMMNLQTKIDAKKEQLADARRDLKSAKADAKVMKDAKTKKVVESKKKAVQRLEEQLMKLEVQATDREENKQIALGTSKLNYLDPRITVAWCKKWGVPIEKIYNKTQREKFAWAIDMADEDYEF

DNA topoisomerase II = DNA topoisomerase II (Homo sapiens, UniProt P11388+Q02880); test: Tested for inhibitory effect on topoisomerase-2 mediated DNA cleavage using super coiled pBR322 plasmid DNA; format: functional
P388 [2] = test: The compound was tested for the cytotoxic activity against murine leukemia cells (P388); format: functional, cell-based; details: Mus musculus
Method in brief: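 The murine leukemia P388 cell line was used. Cytotoxicity was read out by a colorimetric tetrazolium–formazan assay.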

MKN-45 [3] = test: Tested for cytotoxic activity against human stomach cancer cells (MKN-45); format: functional, cell-based
Method in brief: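 The human stomach cancer MKN-45 cell line was used. Cytotoxicity was read out by a colorimetric tetrazolium–formazan assay and by sulforhodamine B dye staining.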

Protein kinase C (PKC) = test: Inhibitory effect on protein kinase C using histone II-As as substrate; format: protein assay
MKN-45 [4] = test: Ratio of compound toxicity to that of anticancer activity against human stomach cancer cells MKN-45 in mice; format: functional
Method in brief: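 MKN-45 human stomach cancer cells were implanted subcutaneously in a side flank of nude mice. Dosing began once tumors reached 0.2 cm³ or larger and was given intravenously five times per week for 2 weeks. GID75 is the approximate dose giving 75% tumor growth inhibition. LD10 is the approximate 10% lethal dose on the same schedule. Safety margin is LD10/GID75.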

MKN-45 [5] = test: Inhibitory activity against human stomach cancer cells MKN-45 in nude mice after intravenous dose
Mus sp. = organism: Mus sp.; test: Tested for toxicity in mice; format: organism-based; details: in vivo
Method in brief: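 Nude mice bearing subcutaneous MKN-45 human stomach cancer flank xenografts; dosing intravenous five times/week for 2 weeks, starting once tumors reached 0.2 cm³ or larger. Toxicity expressed as LD₁₀, the approximate dose lethal to 10% of animals on this schedule.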

EC50 (DNA topoisomerase II) [nM]	SMILES	EC200 (P388 [1]) [nM]	pEC50 (DNA topoisomerase 1)	pIC50 (P388 [2])	pIC50 (MKN-45 [3])	IC50 (Protein kinase C (PKC)) [nM]	Saftey margin (MKN-45 [4])	GID75 (MKN-45 [5]) [mg m**-2]	LD10 (Mus sp.) [mg m**-2]
> 50000	O=C1c2c(c3c4ccc(O)cc4n([C@@H]4O[C@H](CO)[C@@H](O)[C@@H]4O)c3c3[nH]c4cc(O)ccc4c23)C(=O)N1NC(CO)CO	430	7.49	8.28	7.03	120000			
> 50000	O=C1c2c(c3c4ccc(O)cc4n([C@H]4O[C@H](CO)[C@H](O)[C@H]4O)c3c3[nH]c4cc(O)ccc4c23)C(=O)N1NC(CO)CO	400	7.77	7.92	7.17	> 200000			
> 50000	C[C@H]1O[C@@H](n2c3cc(O)ccc3c3c4c(c5c6ccc(O)cc6[nH]c5c32)C(=O)N(NC(CO)CO)C4=O)[C@H](O)[C@@H](O)[C@@H]1O	6500	6.85	8.52	7.42	60000			
> 50000	O=C1c2c(c3c4ccc(O)cc4n([C@@H]4O[C@@H](C(O)CO)[C@@H](O)[C@H]4O)c3c3[nH]c4cc(O)ccc4c23)C(=O)N1NC(CO)CO (some centres undefined)	1700	7.70	7.85	7.54	> 200000			
> 50000	O=C1c2c(c3c4ccc(O)cc4n([C@@H]4O[C@H](CO)[C@@H](O[C@H]5O[C@H](CO)[C@@H](O)[C@H](O)[C@H]5O)[C@H](O)[C@H]4O)c3c3[nH]c4cc(O)ccc4c23)C(=O)N1NC(CO)CO	>10000	< 5.52	8.46	7.14	> 200000			
> 50000	O=C1c2c(c3c4ccc(O)cc4n([C@H]4C[C@H](O)[C@@H](CO)O4)c3c3[nH]c4cc(O)ccc4c23)C(=O)N1NC(CO)CO	170	7.60	8.36	7.35	3000			
	O=C1c2c(c3c4ccc(O)cc4n([C@@H]4OC[C@@H](O)[C@H]4O)c3c3[nH]c4cc(O)ccc4c23)C(=O)N1NC(CO)CO		7.40	8.62	7.43	12000			
> 50000	O=C1c2c(c3c4ccc(O)cc4n([C@@H]4C[C@@H](O)[C@H](O)[C@@H](CO)O4)c3c3[nH]c4cc(O)ccc4c23)C(=O)N1NC(CO)CO	1200	6.89	7.80	7.48	150000			
	O=C1c2c(c3c4ccc(O)cc4n([C@H]4O[C@H](CO)[C@@H](O)[C@@H](O)[C@H]4O)c3c3[nH]c4cc(O)ccc4c23)C(=O)N1NC(CO)CO	1600	7.59	7.74	7.70	72000			
	O=C1c2c(c3c4ccc(O)cc4n([C@@H]4O[C@H](CO)[C@H](O)[C@H](O)[C@H]4O)c3c3[nH]c4cc(O)ccc4c23)C(=O)N1NC(CO)CO	>10000	6.85	8.15	8.03	> 200000			
> 50000	O=C1c2c(c3c4ccc(O)cc4n([C@@H]4OC[C@@H](O)[C@H](O)[C@H]4O)c3c3[nH]c4cc(O)ccc4c23)C(=O)N1NC(CO)CO	300	7.00	8.42	7.30	> 200000			
> 50000	O=C1c2c(c3c4ccc(O)cc4n([C@H]4C[C@@H](O)[C@H](O)[C@@H](CO)O4)c3c3[nH]c4cc(O)ccc4c23)C(=O)N1NC(CO)CO	3000	6.62	8.25	7.38	130000			
> 50000	O=C1c2c(c3c4ccc(O)cc4n([C@H]4O[C@H](CO)[C@@H](O)[C@@H]4O)c3c3[nH]c4cc(O)ccc4c23)C(=O)N1NC(CO)CO	2600	7.00	8.07	7.37	> 200000			

SMILES	EC50 (DNA topoisomerase II) [nM]	EC200 (P388 [1]) [nM]	pEC50 (DNA topoisomerase 1)	pIC50 (P388 [2])	pIC50 (MKN-45 [3])	IC50 (Protein kinase C (PKC)) [nM]	Saftey margin (MKN-45 [4])	GID75 (MKN-45 [5]) [mg m**-2]	LD10 (Mus sp.) [mg m**-2]
O=C1c2c(c3c4ccc(O)cc4n([C@@H]4O[C@H](CO)[C@H](O)[C@H]4O)c3c3[nH]c4cc(O)ccc4c23)C(=O)N1NC(CO)CO	> 50000	60	7.77	9.02	8.22	> 200000	1.4	300	420
O=C1c2c(c3c4ccc(O)cc4n([C@@H]4O[C@H](CO)[C@@H](O)[C@H]4O)c3c3[nH]c4cc(O)ccc4c23)C(=O)N1NC(CO)CO	> 50000	32	8.10	8.74	7.30	20000	2	290	570
O=C1c2c(c3c4ccc(O)cc4n([C@H]4O[C@H](CO)[C@@H](O)[C@H]4O)c3c3[nH]c4cc(O)ccc4c23)C(=O)N1NC(CO)CO	> 50000	450	7.52	7.72	6.89	21000	1.9	540	1000
O=C1c2c(c3c4ccc(O)cc4n([C@H]4O[C@H](CO)[C@@H](O)[C@H](O)[C@@H]4O)c3c3[nH]c4cc(O)ccc4c23)C(=O)N1NC(CO)CO	> 50000	930	7.10	7.82	7.64	50000			
O=C1c2c(c3c4ccc(O)cc4n([C@@H]4O[C@H](C(O)CO)[C@@H](O)[C@H]4O)c3c3[nH]c4cc(O)ccc4c23)C(=O)N1NC(CO)CO (some centres undefined)	> 50000	2000	7.38	7.77	7.15	> 200000	1.4	260	370
O=C1c2c(c3c4ccc(O)cc4n([C@@H]4O[C@H](CO)[C@@H](O)[C@@H](O)[C@H]4O)c3c3[nH]c4cc(O)ccc4c23)C(=O)N1NC(CO)CO	> 50000	160	7.59	7.89	7.48	17000	2.3	440	990
O=C1c2c(c3c4ccc(O)cc4n([C@@H]4O[C@H](CO)[C@@H](O)[C@H](O)[C@@H]4O)c3c3[nH]c4cc(O)ccc4c23)C(=O)N1NC(CO)CO	> 50000	>10000	6.64	7.44	7.20	20000			
O=C1c2c(c3c4ccc(O)cc4n([C@H]4O[C@H](CO)[C@@H](O)[C@H](O)[C@H]4O)c3c3[nH]c4cc(O)ccc4c23)C(=O)N1NC(CO)CO	> 50000	450	6.52	7.72	8.07	23000	1.5	110	170
O=C1c2c(c3c4ccc(O)cc4n([C@@H]4O[C@H](CO)[C@@H](O)[C@H](O)[C@H]4O)c3c3[nH]c4cc(O)ccc4c23)C(=O)N1NC(CO)CO [EDOTECARIN]	> 50000	100	7.29	8.82	8.32	200000	>36	45	> 1600
